Test results reported in ChEMBL document CHEMBL3259562, “4-Alkyloxyimino derivatives of uridine-5'-triphosphate: distal modification of potent agonists as a strategy for molecular probes of P2Y2, P2Y4, and P2Y6 receptors” (J Med Chem, 2014).
Activity calls are given as the source filed them. No cut-off for these calls is given here.

Experiments:
P2Y purinoceptor 2 [1] = target: T1, P2Y purinoceptor 2 (Homo sapiens, UniProt P41231); test: Agonist activity at human P2Y2 receptor expressed in human 1321N1 cells assessed as stimulation of [3H]inositol phosphate accumulation by liquid scintillation counting; format: functional, cell-based
T1 sequence (P41231 whole entry): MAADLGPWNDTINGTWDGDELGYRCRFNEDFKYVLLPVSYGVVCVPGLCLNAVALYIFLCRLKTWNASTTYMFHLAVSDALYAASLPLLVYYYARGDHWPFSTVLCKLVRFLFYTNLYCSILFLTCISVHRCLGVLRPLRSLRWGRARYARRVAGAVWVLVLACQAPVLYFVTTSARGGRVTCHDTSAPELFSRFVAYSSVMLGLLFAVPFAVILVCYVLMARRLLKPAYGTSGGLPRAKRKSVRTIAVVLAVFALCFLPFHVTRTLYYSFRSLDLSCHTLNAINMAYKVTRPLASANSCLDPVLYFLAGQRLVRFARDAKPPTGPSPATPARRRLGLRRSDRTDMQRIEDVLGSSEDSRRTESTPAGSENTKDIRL
In short: (§1)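 Stable 1321N1 lines made by retroviral expression of each human receptor (parent cells lack P2YRs), seeded at 20000 cells/well two days ahead. Labelled 16 h with 1.0 μCi [3H]myo-inositol in serum-free, inositol-free DMEM. Agonist given in 100 mM Hepes pH 7.3/HBSS with 50 mM LiCl for 30 min at 37 °C. Stopped with ice-cold 50 mM formic acid, then neutralised. Total inositol phosphates taken off Dowex AG1-X8 and counted by scintillation.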

P2Y purinoceptor 6 [2] = target: T2, P2Y purinoceptor 6 (Homo sapiens, UniProt Q15077); test: Agonist activity at human P2Y6 receptor expressed in human 1321N1 cells assessed as stimulation of [3H]inositol phosphate accumulation by liquid scintillation counting; format: functional, cell-based; in short: as §1
T2 sequence (Q15077 whole entry): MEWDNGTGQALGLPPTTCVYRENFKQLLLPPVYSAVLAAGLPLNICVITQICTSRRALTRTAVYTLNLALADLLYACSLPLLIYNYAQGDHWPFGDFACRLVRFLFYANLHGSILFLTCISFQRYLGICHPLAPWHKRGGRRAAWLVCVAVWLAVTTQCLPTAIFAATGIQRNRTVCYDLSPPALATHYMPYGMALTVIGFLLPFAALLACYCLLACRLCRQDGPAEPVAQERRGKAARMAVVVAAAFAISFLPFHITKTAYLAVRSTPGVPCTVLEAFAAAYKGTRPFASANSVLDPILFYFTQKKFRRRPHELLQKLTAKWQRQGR

P2Y purinoceptor 4 [3] = target: T3, P2Y purinoceptor 4 (Homo sapiens, UniProt P51582); test: Agonist activity at human P2Y4 receptor expressed in human 1321N1 cells assessed as stimulation of [3H]inositol phosphate accumulation by liquid scintillation counting; format: functional, cell-based; in short: as §1
T3 sequence (P51582 whole entry): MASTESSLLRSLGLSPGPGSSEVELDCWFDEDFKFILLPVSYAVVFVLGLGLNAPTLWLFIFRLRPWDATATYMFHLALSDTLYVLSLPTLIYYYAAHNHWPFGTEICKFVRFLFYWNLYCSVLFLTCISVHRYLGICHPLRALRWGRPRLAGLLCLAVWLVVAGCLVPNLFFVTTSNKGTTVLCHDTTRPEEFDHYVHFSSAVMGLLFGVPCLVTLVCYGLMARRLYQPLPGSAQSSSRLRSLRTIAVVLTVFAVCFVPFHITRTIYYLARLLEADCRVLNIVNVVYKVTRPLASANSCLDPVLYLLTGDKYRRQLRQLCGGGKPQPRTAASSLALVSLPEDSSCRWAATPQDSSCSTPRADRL

P2Y purinoceptor 4 [4] = target: T3, P2Y purinoceptor 4; test: Agonist activity at human P2Y4 receptor expressed in human 1321N1 cells by functional assay; format: cell-based; in short: as §1
P2Y purinoceptor 6 [5] = target: T2, P2Y purinoceptor 6; test: Agonist activity at human P2Y6 receptor expressed in human 1321N1 cells by functional assay; format: cell-based; in short: as §1
P2Y purinoceptor 2 [6] = target: T1, P2Y purinoceptor 2; test: Agonist activity at human P2Y2 receptor expressed in human 1321N1 cells by functional assay; format: cell-based; in short: as §1
P2Y purinoceptor 6 [7] = target: T2, P2Y purinoceptor 6; test: Binding affinity to human P2Y6 receptor expressed in human 1321N1 cells assessed as fluorescence intensity at 1 uM for 30 mins by fluorescence microscopy in presence of 10 uM MRS2578 noncompetitive antagonist; format: cell-based
In short: (§2)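 P2Y6R-1321N1 cells on glass coverslips at 80% confluence, given fresh medium and, where stated, 10 μM noncompetitive antagonist MRS2578 for 30 min at 37 °C. Fluorescent ligand then added to 1 μM final for 30 min at 37 °C. Cells washed with ice-cold PBS, mounted and imaged by fluorescence microscopy.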

P2Y purinoceptor 6 [8] = target: T2, P2Y purinoceptor 6; test: Binding affinity to human P2Y6 receptor expressed in human 1321N1 cells assessed as fluorescence intensity at 100 nM for 30 mins by flow cytometry (FCM) binding assay in presence of 10 uM MRS2179 P2Y1R-selective antagonist; format: cell-based
In short: (§3)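 P2Y6R-1321N1 cells grown in DMEM with 5% FBS, used at 80% confluence. Preincubated 30 min with 100 μM α,β-methylene-ADP plus 10 μM competing ligand, then 100 nM fluorescent ligand for 20–30 min. Cells washed three times in ice-cold DPBS, detached with 0.2% EDTA and analysed by flow cytometry (FL-4 channel, 10,000 events). MFI corrected for autofluorescence and expressed relative to ligand alone (100%); n = 4, mean ± SEM.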

P2Y purinoceptor 6 [9] = target: T2, P2Y purinoceptor 6; test: Binding affinity to human P2Y6 receptor expressed in human 1321N1 cells assessed as fluorescence intensity at 100 nM for 30 mins by flow cytometry (FCM) binding assay in presence of 100 uM ecto-nucleotidase inhibitor alpha, beta-methylene-adenosine 5'-diphosphate; format: cell-based; in short: as §3
P2Y purinoceptor 6 [10] = target: T2, P2Y purinoceptor 6; test: Binding affinity to human P2Y6 receptor expressed in human 1321N1 cells assessed as fluorescence intensity at 100 nM for 30 mins by flow cytometry (FCM) binding assay in presence of 10 uM P1-(uridine 5'-)-P4-(N4-methoxycytidine5'-)[…] selective dinucleotide agonist; format: cell-based; in short: as §3
P2Y purinoceptor 6 [11] = target: T2, P2Y purinoceptor 6; test: Binding affinity to human P2Y6 receptor expressed in human 1321N1 cells assessed as fluorescence intensity at 100 nM for 30 mins by flow cytometry (FCM) binding assay in presence of 10 uM suramin competitive antagonist; format: cell-based; in short: as §3
P2Y purinoceptor 6 [12] = target: T2, P2Y purinoceptor 6; test: Binding affinity to human P2Y6 receptor expressed in human 1321N1 cells assessed as fluorescence intensity at 1 uM for 30 mins by fluorescence microscopy; format: cell-based; in short: as §2
P2Y purinoceptor 6 [13] = target: T2, P2Y purinoceptor 6; test: Binding affinity to human P2Y6 receptor expressed in human 1321N1 cells assessed as fluorescence intensity at 100 nM for 30 mins by flow cytometry (FCM) binding assay in presence of 10 uM MRS2578 noncompetitive antagonist; format: cell-based; in short: as §3

EC50 (P2Y purinoceptor 2 [1]) [µM] | EC50 (P2Y purinoceptor 6 [2]) [µM] | EC50 (P2Y purinoceptor 4 [3]) [µM] | Compound | other results
0.168 | 3 | 0.41 | C#CCCCO/N=c1/ccn([C@@H]2O[C@H](COP(=O)(O)OP(=O)(O)OP(=O)(O)O)[C@@H](O)[C@H]2O)c(=O)[nH]1 | –
0.19 | 0.539 | 0.1 | O=c1[nH]/c(=N\OCCCc2cccc(F)c2)ccn1[C@@H]1O[C@H](COP(=O)(O)OP(=O)(O)OP(=O)(O)O)[C@@H](O)[C@H]1O | –
0.547 | 1.21 | 0.105 | O=c1[nH]/c(=N\OCCCc2ccc(F)cc2)ccn1[C@@H]1O[C@H](COP(=O)(O)OP(=O)(O)OP(=O)(O)O)[C@@H](O)[C@H]1O | –
0.187 | 0.09 | 0.091 | O=c1[nH]/c(=N\OCCCc2ccc(I)cc2)ccn1[C@@H]1O[C@H](COP(=O)(O)OP(=O)(O)OP(=O)(O)O)[C@@H](O)[C@H]1O | –
0.066 | 0.023 | 0.07 | O=C(CCCCCNC(=O)COc1ccc(/C=C/c2ccc3n2[B-](F)(F)[N+]2=C(c4cccs4)C=CC2=C3)cc1)NCCCn1cc(CCNC(=O)COc2ccc(CCCO/N=c3/ccn([C@@H]4O[C@H](COP(=O)(O)OP(=O)(O)OP(=O)(O)O)[C@@H](O)[C@H]4O)c(=O)[nH]3)cc2)nn1 | Activity (P2Y purinoceptor 6 [7]): Active; Activity (P2Y purinoceptor 6 [8]): Active; Activity (P2Y purinoceptor 6 [9]): Active; Activity (P2Y purinoceptor 6 [10]): inactive; Activity (P2Y purinoceptor 6 [11]): inactive; Activity (P2Y purinoceptor 6 [12]): Active; Activity (P2Y purinoceptor 6 [13]): inactive
0.577 | 0.334 | 0.2 | N=c1ccc2c(-c3ccc(C(=O)NCCCCCCn4cc(CCNC(=O)COc5ccc(CCCO/N=c6/ccn([C@@H]7O[C@H](COP(=O)(O)OP(=O)(O)OP(=O)(O)O)[C@@H](O)[C@H]7O)c(=O)[nH]6)cc5)nn4)cc3C(=O)O)c3ccc(N)c(S(=O)(=O)O)c3oc-2c1S(=O)(=O)O | –

The next lines start with the molecule.

Compound | EC50 (P2Y purinoceptor 2 [1]) [µM] | EC50 (P2Y purinoceptor 6 [2]) [µM] | EC50 (P2Y purinoceptor 4 [3]) [µM] | other results
O=C(O)CCCO/N=c1/ccn([C@@H]2O[C@H](COP(=O)(O)OP(=O)(O)OP(=O)(O)O)[C@@H](O)[C@H]2O)c(=O)[nH]1 | 0.299 | 0.697 | 0.47 | –
O=c1[nH]/c(=N\OCCCc2ccsc2)ccn1[C@@H]1O[C@H](COP(=O)(O)OP(=O)(O)OP(=O)(O)O)[C@@H](O)[C@H]1O | 0.103 | 0.164 | 0.02 | –
O=c1[nH]/c(=N\OCCCc2ccc([N+](=O)[O-])cc2)ccn1[C@@H]1O[C@H](COP(=O)(O)OP(=O)(O)OP(=O)(O)O)[C@@H](O)[C@H]1O | 0.458 | 1.33 | 0.084 | –
O=c1[nH]/c(=N\OCCOc2ccccc2)ccn1[C@@H]1O[C@H](COP(=O)(O)OP(=O)(O)OP(=O)(O)O)[C@@H](O)[C@H]1O | 3.4 | 1.78 | 0.43 | –
C#CCCNC(=O)COc1ccc(CCCO/N=c2/ccn([C@@H]3O[C@H](COP(=O)(O)OP(=O)(O)OP(=O)(O)O)[C@@H](O)[C@H]3O)c(=O)[nH]2)cc1 | 0.109 | 0.183 | 0.04 | –
O=c1[nH]/c(=N\OCCCc2cccc([N+](=O)[O-])c2)ccn1[C@@H]1O[C@H](COP(=O)(O)OP(=O)(O)OP(=O)(O)O)[C@@H](O)[C@H]1O | 0.457 | 9.7 | 0.095 | –
O=c1[nH]/c(=N\OCCCc2cccc(I)c2)ccn1[C@@H]1O[C@H](COP(=O)(O)OP(=O)(O)OP(=O)(O)O)[C@@H](O)[C@H]1O | 0.325 | 0.299 | 0.114 | –
N#CC(CCO/N=c1/ccn([C@@H]2O[C@H](COP(=O)(O)OP(=O)(O)OP(=O)(O)O)[C@@H](O)[C@H]2O)c(=O)[nH]1)(c1ccccc1)c1ccccc1 | 0.934 | 0.177 | 0.047 | –
O=c1[nH]/c(=N\OCCCCc2ccccc2)ccn1[C@@H]1O[C@H](COP(=O)(O)OP(=O)(O)OP(=O)(O)O)[C@@H](O)[C@H]1O | 0.214 | 0.251 | 0.054 | –
O=c1[nH]/c(=N\OCCCc2ccc3ccccc3c2)ccn1[C@@H]1O[C@H](COP(=O)(O)OP(=O)(O)OP(=O)(O)O)[C@@H](O)[C@H]1O | 0.139 | 0.09 | 0.128 | –
O=c1ccn([C@@H]2O[C@H](COP(=O)(O)OP(=O)(O)OP(=O)(O)OP(=O)(O)OC[C@H]3O[C@@H](n4cc/c(=N/OCCCc5ccccc5)[nH]c4=O)[C@H](O)[C@@H]3O)[C@@H](O)[C@H]2O)c(=O)[nH]1 | – | – | – | EC50 (P2Y purinoceptor 4 [4]): 0.093 µM; EC50 (P2Y purinoceptor 6 [5]): 0.332 µM; EC50 (P2Y purinoceptor 2 [6]): 0.389 µM
COc1ccc(CCCO/N=c2/ccn([C@@H]3O[C@H](COP(=O)(O)OP(=O)(O)OP(=O)(O)O)[C@@H](O)[C@H]3O)c(=O)[nH]2)cc1 | 0.047 | 0.277 | 0.023 | –
O=c1[nH]/c(=N\OCCCc2cccnc2)ccn1[C@@H]1O[C@H](COP(=O)(O)OP(=O)(O)OP(=O)(O)O)[C@@H](O)[C@H]1O | 0.327 | 2.95 | 0.3 | –
O=c1[nH]/c(=N\OCCCc2ccccc2)ccn1[C@@H]1O[C@H](COP(=O)(O)OP(=O)(O)OP(=O)(O)OP(=O)(O)OC[C@H]2O[C@@H](n3cc/c(=N/OCCCc4ccccc4)[nH]c3=O)[C@H](O)[C@@H]2O)[C@@H](O)[C@H]1O | – | – | – | EC50 (P2Y purinoceptor 4 [4]): 1.33 µM; EC50 (P2Y purinoceptor 6 [5]): > 10 µM; EC50 (P2Y purinoceptor 2 [6]): > 10 µM
O=c1[nH]/c(=N\OCCCc2ccncc2)ccn1[C@@H]1O[C@H](COP(=O)(O)OP(=O)(O)OP(=O)(O)O)[C@@H](O)[C@H]1O | 0.285 | 4.28 | 0.25 | –
O=c1[nH]/c(=N\OCCCc2ccc(Br)cc2)ccn1[C@@H]1O[C@H](COP(=O)(O)OP(=O)(O)OP(=O)(O)O)[C@@H](O)[C@H]1O | 0.35 | 0.225 | 0.141 | –
